The list is not random: actives were taken first. Their share in the collection is about 3%.
T cruzi repl: T. cruzi replication inhibition; T. cruzi beta-gal in NIH3T3, luminescence, 90 h; AID 1885; inhibition, % (no concentration beside the values); 300,000 compounds, 1.4% hits;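 active = mean inhibition across valid replicates above about 55%, limit read from the data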;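 also: signal also drops with host cell toxicity which is not excluded here; higher percent means less beta-gal luminescence so fewer parasites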
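System: mouse NIH/3T3 fibroblasts infected with β-gal-expressing T. cruzi Tulahuen C4 / Input: NIH/3T3 cells, 5,000 per well / Buffer or medium: Low-serum DMEM with 2% FBS / Probe or stimulus: 5000 reporter trypomastigotes per well / Schedule: ≥90 h infection period, 3 h prior cell attachment / Measured by: GalScreen luminescence, 60 min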
AI-2 QS mod: modulates the Vibrio harveyi AI-2 quorum sensing system. 300,000 compounds, 0.4% hits. Vibrio harveyi JMH597 AI-2 luminescence/OD600 ratio, 9 h; hits give low values; strain lacks LuxN and CqsS sensors; 0 = neutral-control median. activity change, % at 7.5 µM. AID 2094; in the data active = activity change below about -75%, passing the limit was not always enough;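 also: luminescence divided by OD600 gain over 9 h not by final OD600 alone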
V-ATPase pH: alters yeast V-ATPase proton transport; S. cerevisiae, pHLuorin cytosolic pH fluorescence; 350,000 compounds, 0.37% hits; response, % at 10 µM; in the data active = response mostly above about 7.3%, no sharp cut-off; inactive = mostly below about 5.4%; also: actives read high
Yeast superoxide: caloric restriction mimetics inhibiting age-related superoxide in yeast. S. cerevisiae aged cells, superoxide DHE fluorescence; hits give low values. 330,000 compounds, 0.18% hits. superoxide response (% of plate mean), % at 10 µM;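 active = superoxide response under a set limit, about three screen SD below normal, cut at about 65% in these data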;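 also: yeast aged for seven days with compound at 30 °C before DHE staining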
NRP1-CendR mod: modulators of CendR peptide binding to human neuropilin-1; O14786; FAM-RPARPAR peptide binding to NRP-1, fluorescence polarization; inhibition, % at 25 µM; 360,000 compounds, 0.85% hits;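 active = inhibition or corrected inhibition above about 18%, plus a signal ratio from 0.5 to 1.5, limit read from the data, passing the limit was not always enough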
Target sequence (O14786 whole entry, looked up): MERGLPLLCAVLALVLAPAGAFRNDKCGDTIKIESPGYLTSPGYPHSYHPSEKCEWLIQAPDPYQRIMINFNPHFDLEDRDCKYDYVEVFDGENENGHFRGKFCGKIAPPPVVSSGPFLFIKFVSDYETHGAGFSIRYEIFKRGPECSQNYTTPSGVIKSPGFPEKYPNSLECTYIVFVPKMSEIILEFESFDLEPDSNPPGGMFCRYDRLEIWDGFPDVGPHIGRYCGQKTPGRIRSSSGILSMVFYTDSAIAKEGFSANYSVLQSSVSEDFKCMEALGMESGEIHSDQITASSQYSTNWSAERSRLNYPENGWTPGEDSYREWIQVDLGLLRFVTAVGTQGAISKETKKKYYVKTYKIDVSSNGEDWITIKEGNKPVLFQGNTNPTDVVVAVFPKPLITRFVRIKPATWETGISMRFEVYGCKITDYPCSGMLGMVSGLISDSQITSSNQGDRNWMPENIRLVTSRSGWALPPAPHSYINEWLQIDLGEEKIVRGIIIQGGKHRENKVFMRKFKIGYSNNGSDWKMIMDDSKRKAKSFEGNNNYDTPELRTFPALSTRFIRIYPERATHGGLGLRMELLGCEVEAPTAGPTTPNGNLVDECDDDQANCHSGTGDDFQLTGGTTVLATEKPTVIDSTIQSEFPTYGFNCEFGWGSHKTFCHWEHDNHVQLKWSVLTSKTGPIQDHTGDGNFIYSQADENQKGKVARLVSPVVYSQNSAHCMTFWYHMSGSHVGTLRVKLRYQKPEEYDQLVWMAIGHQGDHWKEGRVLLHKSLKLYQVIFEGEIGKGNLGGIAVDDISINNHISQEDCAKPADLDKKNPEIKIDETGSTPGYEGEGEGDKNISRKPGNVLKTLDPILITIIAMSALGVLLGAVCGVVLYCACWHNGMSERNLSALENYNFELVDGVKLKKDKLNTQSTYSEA
HIF activator: HIF pathway transcriptional activation; U2OS HRE-luciferase reporter, luminescence; normalized: DMSO 0%, desferrioxamine 100%; activation, % at 7.5 µM (by protocol); 300,000 compounds, 0.32% hits;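 active = mean activation of at least 10% of the iron chelator positive control signal, with at least half of replicates also reaching 10%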
A number is an active result; i = inactive; nt = no result shown.

SMILES	T cruzi repl	AI-2 QS mod	V-ATPase pH	Yeast superoxide	NRP1-CendR mod	HIF activator
CCN(Cc1ccccc1)c1ccc(/C=N/NC(=O)c2cccc(S(=O)(=O)N3CCOCC3)c2)cc1	i	i	i	i	i	i
COc1ccc(CC(NC(C)=O)C(=O)NC2CCN(C(=O)c3ccccc3F)CC2)cc1 (stereo unspecified)	i	i	i	i	i	i
[O-][N+]1=c2ccc(Nc3ccccc3)cc2=NC12CCCCC2	i	i	i	i	i	i
CN(Cc1ccc(Cl)c(Cl)c1)C(=O)c1cccc(S(=O)(=O)N2CCN(Cc3ccccc3)CC2)c1	nt	nt	i	i	i	nt
O=C(COc1cccc(C(F)(F)F)c1)Nc1ccc(S(=O)(=O)N2CCCCC2)cc1	i	i	i	i	i	i
CN1OC[C@@H]2CN(Cc3ccccc3)[C@H](c3cccc(Oc4ccccc4)c3)C[C@@H]21	nt	nt	i	nt	25	nt
CCN1CCc2c(sc(NC(=O)COc3ccccc3)c2C(=O)OC)C1	i	i	i	i	i	i
COc1ccc(C(=O)N/N=C/c2c(C)nn(-c3ccccc3)c2OC)cc1	i	i	i	i	i	i
O=[N+]([O-])c1nn(-c2ccc3c(c2)OCCO3)n(O)c1=NCCC1=CCCCC1	94	i	i	i	i	i
C=CCSc1nn2c(=O)c3ccccc3nc2s1	i	i	i	i	i	i
COc1ccccc1CNC(=O)C(=O)NCC1OCCN1C(=O)c1ccc(Cl)cc1 (stereo unspecified)	i	i	i	i	i	i
Cc1ccc(NC(=O)CN(C)CC(=O)Nc2ccc3c(c2)OCO3)cc1	nt	nt	i	nt	22	nt
COc1ccc(CNN2CCCCC2C(=O)Nc2ccc(OC)c(OCC(C)C)c2)cc1OC (stereo unspecified)	57	i	i	i	i	i
O=c1c2ccccc2nc(COc2ccccc2)n1/N=C/c1c[nH]c2ccccc12	i	i	i	i	i	i
O=C1c2cccc3c([N+](=O)[O-])ccc(c23)C(=O)N1Cc1cccnc1	85	i	i	nt	69	i
COc1cc(C2C=C(C34CC5CC(CC(C5)C3)C4)NC(=S)N2)cc(OC)c1OC (stereo unspecified)	i	i	i	i	i	i
Cc1ccc(C)c(S(=O)(=O)NCc2ccc(C(=O)N3CCC(Cc4ccccc4)CC3)cc2)c1	64.1	i	i	i	45.4	i
Cc1ccc(SCCN2CCN(CCc3ccccc3)CCC2=O)cc1	i	i	i	nt	i	i
O=C(COc1ccc(Cl)cc1)NCc1nnc(SCC(=O)N2CCCCC2)o1	i	i	i	i	i	i
Cc1c(C)n(CCCN(C)C)c2ncnc(NCc3ccccc3)c12	55	i	i	i	i	i
NC(=S)N/N=C/c1ccc(-c2ccc(SC(F)F)cc2)o1	72.0	i	i	i	i	i
CC1CN(c2nc3ccccn3c(=O)c2/C=C(\C#N)C(N)=O)CC(C)O1 (stereo unspecified)	i	i	i	i	i	i
CC(/C=N/NC(=O)Cn1cnc2c1c(=O)n(C)c(=O)n2C)=C\c1ccco1	nt	i	i	i	i	nt
Cc1cc2c(NC(=O)CCCC(=O)O)cccc2nn1	i	i	i	i	i	i
CCC(C)NS(=O)(=O)c1ccc(S(=O)(=O)N(CCc2ccc(OC)c(OC)c2)Cc2cccs2)cc1 (stereo unspecified)	57	i	i	i	i	i
SMILES	T cruzi repl	AI-2 QS mod	V-ATPase pH	Yeast superoxide	NRP1-CendR mod	HIF activator
Oc1ccc(N2CCN(c3ncnc4sc(-c5ccccc5)cc34)CC2)cc1	58.3	i	i	nt	i	i
C[C@@]12CCC3[C@@](CCC4[C@@]3(C)CCC[C@@]4(C)C(=O)Nc3ccc(Cl)cc3)(CC1=O)C2 (stereo partly specified)	nt	nt	i	i	26.5	nt
Cc1cc(NC(=O)c2ccc(S(=O)(=O)Nc3ccccc3)cc2)no1	i	i	i	i	27	i
Oc1c(N=NC(=S)Nc2ccccc2F)c2ccccc2n1Cc1ccccc1Cl	68.0	i	i	i	i	i
C/C(Cl)=C\Cn1c(O)c(N=NC(N)=S)c2ccccc21	60.5	i	i	i	i	i
COc1ccc(CC(=O)NCC2CCCN(Cc3ccc(F)c(OC)c3)C2)cc1 (stereo unspecified)	i	i	i	i	i	i
